S100A4 inh HTS: blocks human S100A4 binding to myosin IIA peptide; P26447; S100A4/TAMRA-MyoIIA peptide fluorescence polarization; AID 652163; hit rate 0.14% among 360,000; inhibition, % at 10.7 µM;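 active = mean inhibition of at least 70% across replicates, with every replicate also reaching that level; inconclusive = mean inhibition reaches 70% but some replicates fall short; inactive = mean inhibition below 70%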
Target sequence (P26447 whole entry, looked up): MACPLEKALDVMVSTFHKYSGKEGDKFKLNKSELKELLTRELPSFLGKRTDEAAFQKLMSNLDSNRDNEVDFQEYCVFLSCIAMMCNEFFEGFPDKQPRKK
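Material: S100A4 monomer protein | Medium: HEPES pH 7.2 with CaCl2, KCl, NaCl, DTT, Triton | Reagent: Labelled myosin peptide probe, 5 nM | Doses: One dose per compound | Times: 5 min incubation before reading | Benchmarks: Neutral control DMSO, positive control TFP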
PGC1a acetyl inh: PGC1a acetylation modulation, inhibitor mode; U2OS PGC1a acetylation, AlphaScreen anti-acetyl-lysine; with virally co-expressed GCN5 acetyltransferase; inhibition, % at 15.6 µM; hit rate 0.17% among 350,000; AID 651687;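 active = every replicate shows inhibition of at least 40%; inconclusive = mean inhibition at least 40% but some replicate below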;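 also: 0% = neutral control wells and 100% = positive control wells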
SIRT5 block: blocks human SIRT5 desuccinylation of peptide; Q9NXA8; Purified SirT5, succinyl-peptide AMC, trypsin-coupled fluorescence; inhibition, % at 15 µM; hit rate 1.1% among 330,000; in the data active = inhibition above about 15%; inconclusive = no clear call, values can overlap the other calls
Target sequence (Q9NXA8 whole entry, looked up): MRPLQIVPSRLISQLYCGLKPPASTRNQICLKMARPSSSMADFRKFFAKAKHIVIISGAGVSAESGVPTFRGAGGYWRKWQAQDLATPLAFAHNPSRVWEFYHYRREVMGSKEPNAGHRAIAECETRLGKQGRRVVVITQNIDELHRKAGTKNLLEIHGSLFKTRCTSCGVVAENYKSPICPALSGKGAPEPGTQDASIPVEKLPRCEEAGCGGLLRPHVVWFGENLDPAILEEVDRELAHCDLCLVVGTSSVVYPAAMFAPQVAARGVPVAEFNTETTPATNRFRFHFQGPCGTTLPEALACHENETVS
DENV2 CPE rescue: protects cells from dengue virus 2 cytopathic effect; DENV2-infected cells, cytopathic effect rescue, plate reader; CPE inhibition, % at 9.99 µM; hit rate 1.7% among 350,000; AID 651640; in the data active = CPE inhibition above about 20%, passing the limit was not always enough; inconclusive = no clear call, values can overlap the other calls; tested in BHK-21 cells;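 also: 0% = median of neutral control wells and 100% = median of positive control wells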
Statin myotox sup: protects C2C12 myotubes from simvastatin toxicity | ATP luminescence, 48 h; scaled: DMSO 0, geranylgeraniol control 100 | rescue of ATP level, % at 7.49 µM | hit rate 0.78% among 330,000;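 active = mean ATP rescue above about 67%, or every replicate alone reaching that limit, limit read from the data, passing the limit was not always enough; inconclusive = no clear call, values can overlap the other calls; inactive = mean under the limit and some replicate under it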;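 also: myotubes were challenged with 10 µM simvastatin during compound exposure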
Starred values were filed as active, the others as inactive; u = inconclusive; x = no result given. Hits are enriched below; roughly 2.9% of the tested compounds scored in any of these assays.

SMILES | S100A4 inh HTS | PGC1a acetyl inh | SIRT5 block | DENV2 CPE rescue | Statin myotox sup
C[C@H](CO)N1C[C@H](C)[C@H](CN(C)C(=O)c2ccc3c(c2)OCO3)Oc2cc(/C=C/c3ccccc3)ccc2S1(=O)=O | 0 | -15 | 29* | 0 | -30
COCC(=O)N1CCCCN2[C@H](CO)[C@@H](c3ccc(C#Cc4cccnc4)cc3)[C@H]2C1 | 1 | 11 | 0 | 32* | x
CC(C)[C@H](NS(=O)(=O)c1ccccc1)C(=O)OCC(=O)NC1CCCCC1 | -3 | -5 | -2 | -6 | -4
CC(C)(C)NC(=O)C(c1ccc(F)cc1)N(CCc1ccccc1)C(=O)c1ccn[nH]1 (centres undefined) | -3 | 3 | -2 | -1 | 12
C=CC[C@@H](CC(=O)N[C@H](CO)Cc1ccccc1)C(=O)N[C@@H](COC(=O)[C@H](CC=C)CC(=O)OC(C)(C)C)Cc1ccccc1 | -5 | x | x | 79* | -17
CO[C@H]1CN(C)C(=O)c2cc(NC(C)=O)ccc2OC[C@H](C)N(Cc2ccccn2)C[C@H]1C | 141* | -13 | 2 | -3 | -6
Cc1noc(C)c1NC(=O)N(C)C[C@@H]1Oc2ccc(NC(=O)NC3CCCCC3)cc2CC(=O)N([C@@H](C)CO)C[C@H]1C | 0 | 1 | -4 | 24* | 4
O=C(C[C@@H]1CC[C@H](NC(=O)Nc2ccccc2F)[C@H](CO)O1)NCc1ccc(-c2ccccc2)cc1 | -1 | x | 5 | -1 | x
Cc1ccc(S(=O)(=O)Nc2ccc3c(c2)C(=O)N([C@@H](C)CO)C[C@@H](C)[C@H](CN(C)C(=O)NC(C)C)OCCCC[C@@H](C)O3)cc1 | -1 | -14 | 6 | 1 | x
CCCNC(=O)N1CC2(CN(S(=O)(=O)c3ccccc3)C2)c2c(n(C)c3cc(OC)ccc23)[C@@H]1CO | -9 | x | 0 | 2 | x
Cc1noc(C)c1NC(=O)N(C)C[C@H]1Oc2ccc(NC(=O)NC(C)C)cc2C(=O)N([C@@H](C)CO)C[C@@H]1C | 53 | 2 | -1 | -5 | 3
CN(C)/C=C1\C(=O)ON=C1c1ccccc1 | -12 | x | 0 | -4 | x
O=C(Nc1ccccc1C(F)(F)F)C(O)(c1ccccc1)C1CCCCC1 (centres undefined) | 2 | 5 | x | 50* | -7
COc1ccc(S(=O)(=O)Nc2ccc3c(c2)CC(=O)N([C@H](C)CO)C[C@H](C)[C@H](CN(C)C)O3)cc1 | 5 | -5 | -1 | 4 | -1
C=CCn1c(COc2cccc(C)c2)nnc1SCC(=O)c1c(N)n(C)c(=O)n(C)c1=O | -1 | x | -5 | 3 | -1
C[C@H](CO)N1C[C@H](C)[C@H](CN(C)Cc2ccc(C(F)(F)F)cc2)OCCCC[C@H](C)Oc2ccc(NC(=O)c3ccccc3)cc2C1=O | 3 | -4 | 0 | 1 | x
COc1cc(OC)c(-c2sc(Nc3ccccc3)n[n+]2-c2ccc(F)cc2)cc1OC | -2 | 3 | x | -1 | -9
CO[C@@H]1CN(C)C(=O)c2cc(NS(C)(=O)=O)ccc2OC[C@@H](C)N(C(=O)c2ccc3c(c2)OCO3)C[C@H]1C | 6 | 10 | x | 9 | -12
CCCC[C@@H]1CNCCN1CCc1cc(C(F)(F)F)cc(C(F)(F)F)c1 | -5 | -17 | x | 8 | -8
C[C@@H]1CN([C@H](C)CO)C(=O)c2cc(NC(=O)Nc3ccccc3)ccc2O[C@@H]1CN(C)C(=O)Nc1ccc(C(F)(F)F)cc1 | -8 | 5 | 4 | -1 | -35
CCOc1ccc(NS(=O)(=O)c2cc(C(=O)N3CCC3)ccc2Cl)cc1 | -4 | x | -2 | 47* | 6
C[C@H](CO)N1C[C@H](C)[C@H](CN(C)S(=O)(=O)c2ccc(F)cc2)Oc2cc(C3=CCCC3)ccc2S1(=O)=O | 2 | -30 | 2 | -9 | -24
Cc1ccc(NC(=O)CCNS(=O)(=O)c2ccc3[nH]c(=O)oc3c2)cc1F | -4 | -4 | -3 | 1 | 111*
Nc1[nH]c(C(=O)c2ccccc2)c(-c2ccc(Cl)c(Cl)c2)c1C(=O)NCCc1c[nH]c2ccccc12 | -4 | x | -1 | 1 | x
COc1ccc2c3c([nH]c2c1)[C@@H](CO)N(C(=O)CN(C)C)CC31CN(CC2CCOCC2)C1 | x | x | x | -6 | x
SMILES | S100A4 inh HTS | PGC1a acetyl inh | SIRT5 block | DENV2 CPE rescue | Statin myotox sup
O=C(NCC[C@@H]1CC[C@@H](NC(=O)C2CCCC2)[C@@H](CO)O1)c1cc(Cl)cc(Cl)c1 | 10 | -11 | 0 | 21* | 3
C[C@H]1CN([C@@H](C)CO)C(=O)c2cc(C#CCc3ccccc3)cnc2O[C@@H]1CN(C)C(=O)C1CCC1 | -2 | -17 | 8 | 11 | x
CCOC(=O)C(=Cc1ccc(OCc2ccc([N+](=O)[O-])cc2)c(OC)c1)C(=O)OCC | x | 57* | x | x | x
COc1ccc(/C=C/c2nc3ccccc3c(=O)n2-c2cccc(C(=O)O)c2)cc1 | -19 | 1 | 18* | 0 | 0
C[C@H](CO)N1C[C@H](C)[C@H](CN(C)Cc2ccc(C(F)(F)F)cc2)OCCCC[C@H](C)Oc2ccc(NS(=O)(=O)c3ccc(F)cc3)cc2C1=O | -33 | 17 | 17* | -6 | x
C[C@@H]1CCCCO[C@H](CN(C)S(=O)(=O)c2ccc(F)cc2)[C@@H](C)CN([C@@H](C)CO)C(=O)c2cc(NS(=O)(=O)c3ccccc3)ccc2O1 | -5 | 2 | 17* | -2 | 14
COc1cccc(C(=O)Nc2ccc3c(c2)OC[C@H](C)N(C(=O)C2CCCC2)C[C@@H](C)[C@H](OC)CN(C)C3=O)c1 | -41 | x | 3 | -3 | -4
Cc1cccc(-c2ccc([C@H]3[C@@H](CO)N4CCCCN(C(=O)c5cccnc5)C[C@H]34)cc2)c1 | 1 | -5 | -4 | -12 | x
O=S(=O)(c1cccc(F)c1)N1[C@@H]2CNC[C@H]1C2c1ccc(-c2ccc(F)cc2)cc1 (some centres undefined) | -5 | 1 | -2 | -5 | x
Cc1ccc(Cn2c(O)c(N=NC(=S)Nc3ccccc3F)c3ccccc32)cc1 | 0 | x | 18* | -10 | x
C[C@@H]1CN([C@H](C)CO)C(=O)c2c(c3ccccc3n2C)-c2ccccc2CO[C@@H]1CN(C)C(=O)N[C@H](C)c1ccccc1 | 5 | -5 | 1 | 13 | -3
CCC(=O)N1CCCCN2[C@H](CO)[C@H](c3ccc(-c4cccc(C#N)c4)cc3)[C@@H]2C1 | 13 | -8 | 21* | -3 | -10
C[C@@H]1CN([C@H](C)CO)S(=O)(=O)c2ccc(Br)cc2O[C@H]1CN(C)S(=O)(=O)c1ccc(F)cc1 | -3 | -4 | -1 | 9 | 22
COc1ccc(NC(=O)N[C@H]2CC[C@H](CCn3cc(-c4ccccc4)nn3)O[C@@H]2CO)cc1 | -12 | -3 | -5 | 37* | 2
Cc1nc2cc(C(=O)NCCN3CCOCC3)ccc2n1-c1ccc(F)cc1F | x | 5 | x | x | 98*
COc1cccc(C(O)c2nc(/C=C/c3ccccc3)cs2)c1 (centres undefined) | -3 | -14 | x | -2 | 33
COc1ccc(S(=O)(=O)Nc2ccc3c(c2)CC(=O)N([C@H](C)CO)C[C@H](C)[C@H](CN(C)S(C)(=O)=O)O3)cc1 | -26 | -5 | -3 | -6 | 16
O=C(c1ccc(Br)cc1)N1CCCC1 | x | 5 | x | x | 94*
COC(=O)c1ccc(N2C(c3cc(OC)cc(OC)c3)=Cc3ccc(OC)cc3C2CC(=O)c2ccco2)cc1 (centres undefined) | 4 | x | -3 | 31* | x
O=C1CCC(C(=O)OCC(=O)C23CC4CC(CC(C4)C2)C3)N1 (centres undefined) | x | 5 | x | x | 90*
Cn1nnnc1SCC(=O)N1CCCc2ccccc21 | x | 2 | x | x | -11
